Measurements published in ChEMBL document CHEMBL1127464, “Inhibitors of HIV-1 proteinase containing 2-heterosubstituted 4-amino-3-hydroxy-5-phenylpentanoic acid: synthesis, enzyme inhibition, and antiviral activity” (J Med Chem, 1994).

Tests used:
MT4 [1] = experiment: Antiviral activity by analysis of p26 antigen concentration for HIV-2 strain EHO, replication in MT-4 cells; format: functional, cell-based; settings: Homo sapiens
MT4 [2] = experiment: Antiviral activity by analysis of p24 antigen concentration for HIV-1 strain IIIB in de novo infected MT-4 cells; format: functional, cell-based; settings: Homo sapiens
[3] = system: Human immunodeficiency virus 1; experiment: Antiviral activity by observing cytopathic effect induced by HIV-1 strain IIIB in de novo infected MT-4 cells; format: functional, organism-based; settings: Human immunodeficiency virus 1, MT4
Pepsin A = Pepsin A (Sus scrofa, UniProt P00791); experiment: Selectivity for their inhibitory potency against porcine pepsin
Procedure, shortened: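 Porcine pepsin assayed in 0.1 M glycine–HCl, pH 2.0, with 0.5% hemoglobin substrate and [14C]methylhemoglobin tracer.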

[4] = molecular target: Human immunodeficiency virus type 1 protease (Human immunodeficiency virus 1, UniProt Q72874); experiment: Inhibitory constant against HIV-1 protease
Procedure, shortened: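 HIV-1 proteinase expressed in E. coli JM 105 and purified to homogeneity. Initial rates were taken from the absorbance decrease at 298 nm. IC50 came from a fit of the initial velocities. Ki was derived from IC50 accounting for enzyme, substrate and Km. Mean of two determinations.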

Cathepsin D [5] = molecular target: T1, Cathepsin D (Homo sapiens, UniProt P07339); experiment: (§1) Selectivity for their inhibitory potency against human cathepsin D.
Renin = molecular target: T2, Renin (Homo sapiens, UniProt P00797); experiment: Selectivity for their inhibitory potency against human renin
T2 sequence (P00797 whole entry): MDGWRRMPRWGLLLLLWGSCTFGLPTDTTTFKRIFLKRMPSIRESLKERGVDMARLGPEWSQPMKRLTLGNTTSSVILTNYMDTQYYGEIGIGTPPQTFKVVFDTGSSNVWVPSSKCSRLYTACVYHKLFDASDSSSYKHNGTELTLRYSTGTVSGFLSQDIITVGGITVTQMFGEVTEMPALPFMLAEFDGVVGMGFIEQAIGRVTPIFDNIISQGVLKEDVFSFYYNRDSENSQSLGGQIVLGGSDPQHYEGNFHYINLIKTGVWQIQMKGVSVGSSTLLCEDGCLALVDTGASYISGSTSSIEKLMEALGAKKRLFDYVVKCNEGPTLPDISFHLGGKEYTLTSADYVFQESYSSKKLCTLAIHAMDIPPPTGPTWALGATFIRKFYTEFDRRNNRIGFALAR

Cathepsin D [6] = molecular target: T1, Cathepsin D; experiment: as §1; format: functional

Sequence of Pepsin A (P00791 whole entry): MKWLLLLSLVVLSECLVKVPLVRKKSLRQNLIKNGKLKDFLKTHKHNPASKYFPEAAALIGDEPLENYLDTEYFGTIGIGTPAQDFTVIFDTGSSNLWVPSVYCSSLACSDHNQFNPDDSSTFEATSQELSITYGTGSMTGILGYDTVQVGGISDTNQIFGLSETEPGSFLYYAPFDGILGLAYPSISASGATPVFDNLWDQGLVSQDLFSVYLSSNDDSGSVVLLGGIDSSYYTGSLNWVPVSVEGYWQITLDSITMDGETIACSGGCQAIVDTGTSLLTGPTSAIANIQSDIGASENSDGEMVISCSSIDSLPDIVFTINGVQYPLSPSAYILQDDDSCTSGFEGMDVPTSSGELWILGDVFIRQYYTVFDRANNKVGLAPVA
T1 sequence (P07339 65-162 limits assumed): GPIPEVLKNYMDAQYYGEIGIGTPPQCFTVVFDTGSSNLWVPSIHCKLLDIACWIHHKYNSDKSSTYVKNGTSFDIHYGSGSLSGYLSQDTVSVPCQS
T1 sequence (P07339 169-412 limits assumed): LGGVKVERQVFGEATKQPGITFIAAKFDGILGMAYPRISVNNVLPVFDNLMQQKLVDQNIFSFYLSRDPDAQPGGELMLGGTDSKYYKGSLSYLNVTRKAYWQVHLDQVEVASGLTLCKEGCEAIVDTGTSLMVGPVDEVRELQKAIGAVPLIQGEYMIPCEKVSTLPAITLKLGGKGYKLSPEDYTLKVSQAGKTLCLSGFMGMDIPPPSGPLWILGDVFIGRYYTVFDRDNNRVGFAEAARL

In the case of COc1ccc(CN[C@@H](C(=O)N[C@H](C(=O)NCc2ccccc2)C(C)C)[C@H](O)[C@H](Cc2ccccc2)NC(=O)[C@@H](NC(=O)OCc2ccccc2)C(C)C)cc1, the IC50 (MT4 [1]) is reported as 810 nM, the IC50 (MT4 [2]) is reported as 132 nM and the IC50 [3] is reported as 320 nM. For the same compound, the IC50 (Pepsin A) was > 10000 nM, the Ki [4] was 7.4 nM and the IC50 (Cathepsin D [5]) was 110 nM. The IC50 (Renin) was > 10000 nM.

CC(C)[C@H](NC(=O)OCc1ccccc1)C(=O)N[C@@H](Cc1ccccc1)[C@@H](O)[C@@H](NCc1ccccc1)C(=O)N[C@H](C(=O)NCc1ccccc1)C(C)C was tested, and the IC50 (Cathepsin D [6]) was 35 nM, the IC50 (MT4 [1]) was > 3000 nM and the IC50 (MT4 [2]) was 315 nM. The IC50 [3] was 580 nM, the IC50 (Pepsin A) was > 10000 nM and the Ki [4] was 6.1 nM. For the same compound, the IC50 (Renin) was > 10000 nM.

With COc1ccc(CN[C@@H](C(=O)N[C@H](C(=O)NCc2nc3ccccc3[nH]2)C(C)C)[C@H](O)[C@H](Cc2ccccc2)NC(=O)[C@@H](NC(=O)OCc2ccccc2)C(C)C)cc1 the IC50 (MT4 [1]) was 460 nM, the IC50 (MT4 [2]) was 9.7 nM and the IC50 [3] was 25 nM. For the same compound, the IC50 (Pepsin A) was > 10000 nM, the Ki [4] was 3.4 nM and the IC50 (Cathepsin D [5]) was 380 nM. The IC50 (Renin) was > 10000 nM.

Compound COc1ccc(CN[C@@H](C(=O)N[C@H](C(=O)NCc2nc3ccccc3[nH]2)C(C)C)[C@H](O)[C@H](Cc2ccccc2)NC(=O)[C@@H](NC(=O)C(C)Oc2ccccc2)C(C)(C)C)cc1 (stereo partly specified) has an IC50 (MT4 [1]) of 470 nM, an IC50 (MT4 [2]) of 7.9 nM and an IC50 [3] of 38 nM. The IC50 (Pepsin A) was > 10000 nM, the Ki [4] was 6 nM and the IC50 (Cathepsin D [5]) was 2000 nM. For the same compound, the IC50 (Renin) was > 10000 nM.

COc1ccc(CN[C@@H](C(=O)N[C@H](C(=O)NCc2nc3ccccc3[nH]2)C(C)C)[C@H](O)[C@H](Cc2ccccc2)NC(=O)[C@@H](NC(=O)OCc2ccccc2)C(C)(C)C)cc1 gave an IC50 (MT4 [1]) of 385 nM, an IC50 (MT4 [2]) of 5.4 nM and an IC50 [3] of 14 nM. For the same compound, the IC50 (Pepsin A) was > 10000 nM, the Ki [4] was 4.6 nM and the IC50 (Cathepsin D [5]) was 1000 nM. For the same compound, the IC50 (Renin) was > 10000 nM.

COc1ccc(CN[C@@H](C(=O)N[C@H](C(=O)NCc2nc3ccccc3[nH]2)C(C)C)[C@H](O)[C@H](Cc2ccccc2)NC(=O)[C@@H](NC(=O)CCc2ccc(O)cc2)C(C)(C)C)cc1 was tested, and the IC50 (MT4 [2]) was 21 nM, the IC50 [3] was 96 nM and the IC50 (Pepsin A) was > 10000 nM. For the same compound, the Ki [4] was 13 nM, the IC50 (Cathepsin D [5]) was > 10000 nM and the IC50 (Renin) was > 10000 nM.

With CC[C@H](C)[C@H](NC(=O)[C@H](NCc1ccccc1)[C@H](O)[C@H](Cc1ccccc1)NC(=O)[C@@H](NC(=O)OCc1ccccc1)C(C)C)C(=O)NCc1ccccc1 the IC50 [3] was > 3000 nM and the Ki [4] was > 3000 nM.

For CC(C)[C@H](NC(=O)OCc1ccccc1)C(=O)N[C@@H](Cc1ccccc1)[C@@H](O)[C@@H](NCc1cccc2ccccc12)C(=O)N[C@H](C(=O)NCc1ccccc1)C(C)C, the IC50 [3] was > 3000 nM and the Ki [4] was 26 nM.

Compound CC(C)[C@H](NC(=O)OCc1ccccc1)C(=O)N[C@@H](Cc1ccccc1)[C@@H](O)[C@@H](Nc1ccccc1)C(=O)N[C@H](C(=O)NCc1ccccc1)C(C)C has an IC50 [3] of 1340 nM and a Ki [4] of 6.9 nM.

CCOC(=O)[C@@H](NC(=O)[C@H](NCc1ccccc1)[C@H](O)[C@H](Cc1ccccc1)NC(=O)[C@@H](NC(=O)OCc1ccccc1)C(C)C)C(C)C was tested, and the IC50 [3] was > 3000 nM and the Ki [4] was 1200 nM.

In the case of CC(C)[C@H](NC(=O)[C@H](NCc1ccccc1)[C@H](O)[C@H](Cc1ccccc1)NC(=O)[C@H](CC(N)=O)NC(=O)OCc1ccccc1)C(=O)NCc1ccccc1, the IC50 [3] is reported as 1010 nM and the Ki [4] is reported as 10.4 nM.

Compound CC(C)[C@H](NC(=O)[C@H](NCc1ccc(Cl)cc1)[C@H](O)[C@H](Cc1ccccc1)NC(=O)[C@@H](NC(=O)OCc1ccccc1)C(C)(C)C)C(=O)NCc1nc2ccccc2[nH]1 has an IC50 (MT4 [1]) of 240 nM, an IC50 (MT4 [2]) of 11.3 nM and an IC50 [3] of 34 nM. The IC50 (Pepsin A) was > 10000 nM, the Ki [4] was 7.5 nM and the IC50 (Cathepsin D [5]) was 1800 nM. The IC50 (Renin) was > 10000 nM.

With CC[C@H](NC(=O)OCc1ccccc1)C(=O)N[C@@H](Cc1ccccc1)[C@@H](O)[C@@H](NCc1ccccc1)C(=O)N[C@H](C(=O)NCc1ccccc1)C(C)C the IC50 [3] was 2000 nM and the Ki [4] was 17.1 nM.

CC(C)[C@H](NC(=O)[C@H](NCc1ccccc1)[C@H](O)[C@H](Cc1ccccc1)NC(=O)[C@H](C)NC(=O)OCc1ccccc1)C(=O)NCc1ccccc1 was tested, and the IC50 [3] was > 3000 nM and the Ki [4] was 34 nM.

Work on CC(C)[C@H](NC(=O)[C@H](NCc1ccccc1)[C@H](O)[C@H](Cc1ccccc1)NC(=O)[C@@H](NC(=O)OCc1ccccc1)C(C)(C)C)C(=O)NCc1ccccc1 yielded an IC50 (MT4 [1]) of 1400 nM, an IC50 (MT4 [2]) of 93 nM and an IC50 [3] of 320 nM. The IC50 (Pepsin A) was > 10000 nM, the Ki [4] was 9.2 nM and the IC50 (Cathepsin D [5]) was 60 nM. For the same compound, the IC50 (Renin) was > 10000 nM.

For CC(C)[C@H](NC(=O)OCc1ccccc1)C(=O)N[C@@H](Cc1ccccc1)[C@@H](O)[C@@H](Nc1ccc(-c2ccccc2)cc1)C(=O)N[C@H](C(=O)NCc1ccccc1)C(C)C, the IC50 [3] was > 3000 nM and the Ki [4] was 59 nM.
